SMILES strings stand for the structures. In brackets after ≈: the same amount, converted by molar mass.

Data set [1] deals with T1, Nuclear receptor ROR-gamma (Homo sapiens, UniProt P51449).
T1 sequence (P51449 whole entry): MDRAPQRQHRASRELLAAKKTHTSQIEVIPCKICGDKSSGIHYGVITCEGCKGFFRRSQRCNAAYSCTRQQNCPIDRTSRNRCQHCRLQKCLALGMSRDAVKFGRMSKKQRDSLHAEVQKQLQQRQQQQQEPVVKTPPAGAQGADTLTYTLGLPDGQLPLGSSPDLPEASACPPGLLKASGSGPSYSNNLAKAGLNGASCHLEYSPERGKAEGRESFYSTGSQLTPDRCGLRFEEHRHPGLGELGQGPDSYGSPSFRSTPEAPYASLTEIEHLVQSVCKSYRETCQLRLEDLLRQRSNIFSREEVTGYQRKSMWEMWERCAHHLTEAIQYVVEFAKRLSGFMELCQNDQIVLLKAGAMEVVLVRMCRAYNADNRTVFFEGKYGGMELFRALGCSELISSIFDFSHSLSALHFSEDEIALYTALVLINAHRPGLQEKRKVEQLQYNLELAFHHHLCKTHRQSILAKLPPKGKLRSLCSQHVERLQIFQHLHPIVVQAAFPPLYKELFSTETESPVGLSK
Put plainly: (§1) Inverse agonist activity at human N-terminal His6-tagged RORgammat LBD (265 to 518 residues) expressed in Escherichia coli BL21 (DE3) assessed as inhibition of N-terminal biotinylated co-activator SRC1 box2 peptide recruitment measured after 30 mins by TR-FRET assay. On the technique in general: In TR-FRET formats the signal depends on donor and acceptor labels being close together.

Data set [2] concerns the target T2, Peroxisome proliferator-activated receptor gamma (Homo sapiens, UniProt P37231).
T2 sequence (P37231 whole entry): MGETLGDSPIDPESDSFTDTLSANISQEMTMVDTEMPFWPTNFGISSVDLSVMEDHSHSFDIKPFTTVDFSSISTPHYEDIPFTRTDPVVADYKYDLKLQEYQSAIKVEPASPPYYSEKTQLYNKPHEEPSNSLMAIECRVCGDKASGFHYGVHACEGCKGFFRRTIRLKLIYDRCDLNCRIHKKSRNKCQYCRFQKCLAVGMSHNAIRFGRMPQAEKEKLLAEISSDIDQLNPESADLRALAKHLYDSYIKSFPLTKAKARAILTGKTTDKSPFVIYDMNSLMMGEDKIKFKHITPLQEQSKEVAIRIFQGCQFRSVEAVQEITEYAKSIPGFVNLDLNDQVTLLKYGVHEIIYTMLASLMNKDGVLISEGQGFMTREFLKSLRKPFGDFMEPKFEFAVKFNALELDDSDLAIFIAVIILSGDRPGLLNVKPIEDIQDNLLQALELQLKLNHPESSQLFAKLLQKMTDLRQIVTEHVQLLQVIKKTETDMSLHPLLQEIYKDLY
Put plainly: Inverse agonist activity at His6-tagged PPARgamma LBD (unknown origin) assessed as inhibition of rosiglitazone-induced N-terminal biotinylated co-activator SRC1 box2 peptide recruitment measured after 30 mins by TR-FRET assay. The method in brief: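 His6-PPARγ-LBD at 100 nM with 100 nM N-terminal biotinylated SRC-1 box2 peptide in 10 mM HEPES, 150 mM NaCl, 5 mM DTT, 0.1% BSA, 0.1 mM CHAPS, pH 7.5, with 1 μM rosiglitazone. Tb anti-His donor, D2-streptavidin acceptor. Compounds in DMSO, 2× dilution series, 2% DMSO final. 30 min at room temperature. IC50 from sigmoidal fit of FRET ratio. Triplicate.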

Data set [3] concerns the target T1, Nuclear receptor ROR-gamma. Put plainly: Competitive inverse agonist activity at human N-terminal His6-tagged RORgammat LBD (265 to 518 residues) expressed in Escherichia coli BL21 (DE3) assessed as inhibition of N-terminal biotinylated co-activator SRC1 box2 peptide recruitment measured after 30 mins in presence of 1 uM RORgamma agonist cholesterol by TR-FRET assay.

The target of data set [4] is T1, Nuclear receptor ROR-gamma. Put plainly: Competitive inverse agonist activity at human N-terminal His6-tagged RORgammat LBD (265 to 518 residues) expressed in Escherichia coli BL21 (DE3) assessed as inhibition of N-terminal biotinylated co-activator SRC1 box2 peptide recruitment measured after 30 mins in presence of 0.25 uM RORgamma agonist cholesterol by TR-FRET assay.

Data set [5] concerns the target T1, Nuclear receptor ROR-gamma. Kind of data set: Competitive inverse agonist activity at human N-terminal His6-tagged RORgammat LBD (265 to 518 residues) expressed in Escherichia coli BL21 (DE3) assessed as inhibition of N-terminal biotinylated co-activator SRC1 box2 peptide recruitment measured after 30 mins in absence of RORgamma agonist cholesterol by TR-FRET assay.

A short description of data set [6]: Intrinsic clearance in human liver microsomes at 3 uM measured up to 90 mins in presence of metabolic phase 1 cofactors by LC-MS analysis. Type of data set: ADME, Microsome. As to conditions: 1.5 h. For orientation: Microsomes from liver hold many membrane-bound enzymes, among them those of drug oxidation.
Data set [7] is described as follows: Stability of the compound in plasma (unknown origin) assessed as parent compound remaining at 5 uM measured after 1 hr by LC-MS analysis. The format is ADME, cell-free. As to conditions: read-out: Stability. The method in brief:
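5 μM compound incubated in 100% plasma for 1 h at 37 °C; % remaining by LC–MS.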

Data set [8] can be described thus: Kinetic solubility of the compound in pH 7.4 aqueous buffer at 500 uM measured after 90 mins by spectrophotometric method. Type of data set: physicochemical. As to conditions: read-out: Kinetic_solubility.
A short description of data set [9]: Stability in human liver microsomes assessed as parent compound remaining at 5 uM measured after 1 hr in presence of metabolic phase 2 cofactors UDPGA by LC-MS analysis. The format is ADME, Microsome. As to conditions: read-out: Stability. The method in brief: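 Glucuronidation conditions: 5 μM compound with liver microsomes supplemented with UDPGA, 1 h at 37 °C; % remaining determined by LC–MS.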

A short description of data set [10]: Permeability of the compound at 500 uM after 20 hrs by PAMPA. Type of data set: ADME. The method in brief: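 Donor compartment starts at 500 μM compound; after 20 h incubation, receiver-well absorbance read by spectrophotometry; permeation normalized to flux across a blank filter.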
In general terms: PAMPA measures passive passage across an artificial lipid membrane.

Data set [11] can be described thus: Chemical stability of the compound in pH 7.4 aqueous buffer assessed as parent compound remaining at 2 uM measured after 24 hrs by LC-MS analysis. The format is physicochemical. As to conditions: read-out: Stability. The method in brief: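 Compound at 2 μM final in aqueous buffer pH 7.4, sampled at 1, 7 and 24 h; LC–MS quantitation of each aliquot, % remaining expressed relative to the zero time point.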

Data set [12] in a line: Protein binding in plasma (unknown origin) at 5 uM measured after 6 hrs by LC-MS based equilibrium dialysis analysis. The format is ADME, cell-free. As to conditions: read-out: PPB (converted). The method in brief:
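Equilibrium dialysis: plasma incubated with 5 μM compound for 6 h at 37 °C, final compound concentrations determined by LC–MS.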

The target in data set [13] is T3, Nuclear receptor ROR-gamma (Homo sapiens) (UniProt P51449).
T3 sequence (whole entry): T1 sequence (P51449 whole entry)
Described as §1.

By IC50 is commonly meant the midpoint of a concentration-inhibition curve. As for `O=C(O)c1c(-c2c(Cl)cccc2C(F)(F)F)noc1-c1ccccc1`, the IC50 in data set [1] was > 100 µM.
Regarding `O=C(O)c1ccc(NCc2c(-c3c(Cl)cccc3C(F)(F)F)noc2-c2cccs2)cc1`, the IC50 is 1.75 µM in data set [1] and > 100 µM in data set [2].
As to `CC(C)(C)OC(=O)c1ccc(NC(=O)c2c(-c3c(Cl)cccc3C(F)(F)F)noc2-c2ccccc2)cc1`, the 50% inhibitory concentration (IC50) in data set [1] is > 100 µM.
With `O=C(O)c1ccc(NCc2c(-c3c(Cl)cccc3C(F)(F)F)noc2-c2ccccc2)cc1`, the 50% inhibitory concentration (IC50) in data set [2] was determined as 78.6 µM.
Consider `O=C(O)c1ccc(NCc2c(-c3c(Cl)cccc3C(F)(F)F)noc2-c2cccc(O)c2)cc1`, for which the half-maximal inhibitory concentration (IC50) in data set [2] is > 100 µM.
Turning to `C[C@H]1O[C@@H](O[C@H]2[C@@H](O)C[C@H](O[C@H]3[C@@H](O)C[C@H](O[C@H]4CC[C@@]5(C)[C@H](CC[C@@H]6[C@@H]5C[C@@H](O)[C@]5(C)[C@@H](C7=CC(=O)OC7)CC[C@]65O)C4)O[C@@H]3C)O[C@@H]2C)C[C@H](O)[C@@H]1O` [DIGOXIN], the IC50 in data set [3] is 85.4 µM; in data set [4], 33.6 µM; in data set [5] it was 7.01 µM.
Regarding `O=C(O)c1ccc(NCc2c(-c3c(Cl)cccc3C(F)(F)F)noc2-c2ccco2)cc1`, the CLH in [6] is 43.2 µL/min/mg. Moreover, the half-inhibitory concentration (IC50) in [2] was > 100 µM. In addition, the remaining at 1 h, 5 µM in data set [7] was 86.5%; in [9], 92.8%. Further, the solubility kinetic at 1.5 h, 500 µM in data set [8] amounted to 392 µM (≈ 181 µg/mL). In data set [10], this compound registered a permeability of 50.4%. Also, the remaining at 24 h, 2 µM in data set [11] turned out to be 100%.
Turning to `O=C(O)c1ccc(NCc2c(-c3c(Cl)cccc3C(F)(F)F)noc2-c2cccc3ccccc23)cc1`, the IC50 in data set [1] and in [2] was > 100 µM each time.
For the compound `O=C(O)c1ccc(-c2nn(C(=O)c3c(Cl)cccc3C(F)(F)F)c3ccccc23)cc1`, the remaining at 1 h, 5 µM in data set [7] was 100%; in data set [9], 47.1%. Further, the solubility kinetic at 1.5 h, 500 µM in data set [8] was found to be 390 µM (≈ 173 µg/mL). The compound also returned a permeability in [10] of 23.7%. The remaining at 24 h, 2 µM in [11] worked out at 81%. Moreover, the fraction unbound at 6 h, 5 µM in data set [12] was 0.001.
With `O=C(O)Cc1ccc(NC(=O)c2c(-c3c(Cl)cccc3C(F)(F)F)noc2-c2ccccc2)cc1`, the IC50 in data set [1] was > 100 µM.
Consider `O=C(O)c1ccc(NC(=O)c2c(-c3c(Cl)cccc3C(F)(F)F)noc2-c2ccccc2)cc1`, for which the inhibition result in [13] is “Dose-dependent effect”. Besides, the results for the remaining at 1 h, 5 µM in data set [7] and in data set [9] were 99.9% and 100%, respectively. Moreover, the solubility kinetic at 1.5 h, 500 µM in data set [8] was 490 µM (≈ 239 µg/mL). Besides, in data set [10], the permeability is listed as 60.1%. Moreover, the remaining at 24 h, 2 µM in data set [11] worked out at 95.4%. Further, the fraction unbound at 6 h, 5 µM in data set [12] is 0.022.
Take `O=C(O)c1ccc(C(=O)Nc2c(-c3c(Cl)cccc3C(F)(F)F)noc2-c2ccccc2)cc1`: the 50% inhibitory concentration (IC50) in [1] was > 100 µM.
In the case of `O=C(O)c1ccc(NCc2c(-c3c(Cl)cccc3C(F)(F)F)noc2-c2cc[nH]c2)cc1`, in data set [6], the CLH was 20.7 µL/min/mg. Besides, the remaining at 1 h, 5 µM in [7] turned out to be 85.9%; in data set [9] it was 69.8%. The solubility kinetic at 1.5 h, 500 µM in data set [8] was 411 µM (≈ 190 µg/mL). The compound also had a permeability in [10] of 33.6%. In [11], the remaining at 24 h, 2 µM was found to be 95.3%. Moreover, in [12], the fraction unbound at 6 h, 5 µM was 0.001.
`Cc1onc(-c2c(Cl)cccc2C(F)(F)F)c1C(=O)Nc1ccc(C(=O)O)cc1`: the inhibition result in [13] is “Dose-dependent effect”. Also, in [1], the half-inhibitory concentration (IC50) is > 100 µM.

These data come from ChEMBL document CHEMBL4376852, “Ligand-Based Design of Allosteric Retinoic Acid Receptor-Related Orphan Receptor γt (RORγt) Inverse Agonists” (J Med Chem, 2020).
